# Screens (PubChem)
# Dyrk1A ADPGlo – blocks rat Dyrk1A kinase activity. Q63470. ADP-Glo luminescence, NFATc1 peptide. inhibition, % at 12.5 µM. 310,000 compounds, 0.43% hits; in the data active = inhibition above about 50%;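 also: plate controls were vehicle with enzyme for no effect and no enzyme for full effect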
# STK33 inh – inhibitors of human STK33 kinase; purified STK33, MBP phosphorylation, ADP-Glo luminescence; inhibition, % at 10 µM; 320,000 compounds, 0.073% hits; Q9BYT3; AID 2661;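 active = inhibition at or above 25%, using the most active replicate where run in duplicate; inactive = inhibition below 25%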
# CDK5 inh – inhibitors of human CDK5/p35 kinase. 330,000 compounds, 0.01% hits. Recombinant CDK5/p35, ADP-Glo luminescence, 60 min. inhibition, % at 10 µM;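 active = highest replicate inhibition of at least 50% and at least 75% of replicates reaching 50%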;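 also: plate controls were DMSO neutral control for no effect and GW8510 at 10 µM for full effect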
# GSK3beta inhib – human GSK3beta kinase inhibition; P49841; GST-GSK3beta kinase, ADP-Glo luminescence, 60 min; hits give low values; activity score (negative = inhibition), % at 10 µM; 300,000 compounds, 0.038% hits;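 active = more than half of replicate wells score below -50%, meaning over 50% inhibition versus plate controls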;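 also: 0% = median DMSO wells and -100% = median GW8510 positive control wells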
# Target sequence (P49841 whole entry, looked up): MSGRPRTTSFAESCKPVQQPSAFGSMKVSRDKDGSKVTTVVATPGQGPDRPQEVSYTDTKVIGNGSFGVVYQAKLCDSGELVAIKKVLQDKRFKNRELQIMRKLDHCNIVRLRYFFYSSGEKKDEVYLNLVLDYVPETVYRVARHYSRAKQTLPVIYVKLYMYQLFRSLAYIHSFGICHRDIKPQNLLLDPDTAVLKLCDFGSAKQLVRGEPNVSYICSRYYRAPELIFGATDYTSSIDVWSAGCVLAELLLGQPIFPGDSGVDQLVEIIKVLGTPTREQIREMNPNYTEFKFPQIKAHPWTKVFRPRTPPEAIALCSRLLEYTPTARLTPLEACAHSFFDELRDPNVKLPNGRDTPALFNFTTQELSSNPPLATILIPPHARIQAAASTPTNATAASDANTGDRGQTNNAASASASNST
#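 Assay system: GST-fused GSK3beta enzyme, cell-free / Medium: Tris pH 7.5 buffer with MgCl2, DTT, BSA, heparin / Also added: peptide substrate plus 25 µM ATP (final) / Compound: 10 µM single point / Timing: kinase reaction with compound 60 min at room temperature / Detection: ADP-Glo luminescence / Benchmarks: DMSO neutral wells and GW8510 at 20 µM as positive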
# GSK3A inh – inhibitors of human GSK-3 alpha kinase; P49840; 320,000 compounds, 0.1% hits; ADP-Glo luminescence, 60 min; inhibition, % at 10 µM; AID 2650;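 active = more than half of replicates show inhibition above 20%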;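 also: GST-tagged GSK-3 alpha with peptide substrate and 25 µM ATP; 0% = DMSO neutral wells and 100% = GW8510 positive control wells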
# * hit, by the source's call; / = no result given. This is one part of a sample in which hits are shown more often than they occur.
SMILES,Dyrk1A ADPGlo,STK33 inh,CDK5 inh,GSK3beta inhib,GSK3A inh
O=C(CN1C(=O)CCC1=O)Nc1cccc2c1C(=O)NC2=O,2,-1,3,-80*,98*
CCC(Oc1ccccc1)C(=O)Nc1ncc([N+](=O)[O-])s1 (centres undefined),1,0,0,3,-4
Cc1c(CN(C)C)c2c(n1C)C(=O)c1ccc(Br)cc1-2,36,1,4,-37,55*
O=C(CCl)Oc1ccc2occ(C(=O)c3cccs3)c2c1,31,3,1,-72*,70*
O=C(COC(=O)c1cc(S(=O)(=O)N2CCOCC2)ccc1F)Nc1ccc(Cl)cn1,/,1,2,/,51*
COc1ccc2c(c1)c(=O)oc1c(C)c(OCc3ccc(C(=O)O)cc3)ccc12,3,0,2,-4,1
CCCCOC(=O)C1=C(C)Nc2ncnn2C1c1cccc(OC)c1OC (centres undefined),2,0,2,-4,85*
Cn1c(SCC(=O)Nc2nc(C(C)(C)C)cs2)nnc1C1CC1,-1,/,-2,-2,-3
O=C(Nc1cccc2c1C(=O)NC2=O)c1cccc(N2C(=O)CCC2=O)c1,3,3,-2,-8,6
CC1(C)Cc2cccc(C(=O)Nc3ccncc3)c2O1,46,10,3,1,73*
O=c1c(O)c(-c2ccc(O)c(O)c2)oc2cc(O)cc(O)c12,4,38*,-3,-45,57*
CC(C(=O)NC1CCCCC1)N1CCN(C)CC1 (centres undefined),-4,0,-1,0,-2
Cc1ccc(-n2c3c(cc(C(=O)NCCCN4CCOCC4)c2=O)C(=O)CC(C)(C)C3)cc1,-4,-1,-1,-2,-1
COCCNc1nc(N)c([N+](=O)[O-])c(NCC2CCCO2)n1 (centres undefined),34,0,1,-53*,68*
c1ccc(CNc2ncnc3scc(-c4cccs4)c23)nc1,25,11,-4,-37,57*
COC(=O)c1nnn(-c2nonc2N)c1CSCCO,25,1,1,-74*,67*
CNC(=O)NC(=O)CSc1nc(-c2cccs2)c(C#N)c(=O)[nH]1,6,/,1,-75*,/
CCOc1ccc(NC(=S)N(CCc2c(C)[nH]c3ccc(C)cc23)Cc2cccnc2)cc1,-3,2,0,-2,-1
Cc1c(N(C)S(=O)(=O)c2cc(C(=O)NCC3CCCO3)ccc2Cl)c(=O)n(-c2ccccc2)n1C (centres undefined),15,0,0,12,-1
Nc1nc(-c2cc(O)ccc2[N+](=O)[O-])cc(-c2ccccc2)c1[N+](=O)[O-],23,28*,0,-2,2
COc1ccccc1-c1sc2ccccc2c1-c1ccc(O)cc1,1,0,3,/,-3
O=c1ccc2cc3c([nH]c4ccc(Br)cc43)oc-2c1O,71*,39*,12,2,12
Nc1nc(Nc2ccc(Cl)cc2)nc(NCCO)c1[N+](=O)[O-],/,3,/,-16,55*
CCN(CC)CCCNc1nc(N)c([N+](=O)[O-])c(N2CCCCCC2)n1,11,-1,0,-16,54*
COc1cc(C2NC(=O)NC(c3ccccc3)=C2C(C)=O)c(Br)c(Br)c1O (centres undefined),1,-1,0,-2,-4
SMILES,Dyrk1A ADPGlo,STK33 inh,CDK5 inh,GSK3beta inhib,GSK3A inh
COc1ccc(NC(=O)CSc2nccn2Cc2ccc(F)cc2)cc1,-2,-2,2,-2,0
COc1ccc(C2=CC3=C(Br)C(=O)C(C)(O)C(=O)C3=CO2)cc1 (centres undefined),4,29*,3,2,0
Cc1ccc(-c2nc(Nc3cccc(O)c3)c3ccccc3n2)cc1,64*,0,1,0,16
Oc1ccc(Nc2nc(-c3ccccc3O)nc3ccccc23)cc1,3,49*,2,0,-3
COc1ccc(OC)c(CCNC(=O)C(C)n2nc(C)c3c(C)n(-c4ccc(C)cc4)nc3c2=O)c1 (centres undefined),-1,1,1,-4,1
CC(C)S(=O)(=O)C1=NSC2=NC(=O)/C(=C\c3ccc(-c4ccccc4)o3)C(=N)N21,47,15,-2,5,7
C/C=C/c1ccc(O)c(OC)c1,2,0,0,/,-2
COc1ccc2c(c1)-c1c(ssc1=S)C(C)(C)N2,32,2,2,-60*,1
CC(CC(=O)Nc1ncc([N+](=O)[O-])s1)c1ccccc1 (centres undefined),/,-2,3,-20,52*
CC1=C(C(=O)OC(C)C)C(c2c[nH]c3ccccc23)n2ncnc2N1 (centres undefined),5,1,0,0,93*
Cn1nnnc1Sc1ncnc2scc(-c3ccc(-c4ccccc4)cc3)c12,-1,-1,0,/,2
COC(=O)Nc1nnc(Cc2ccccc2)s1,4,26*,2,-23,0
COc1cc(/C=N/n2c(-c3ccccc3)n[nH]c2=S)ccc1O,39,46*,6,1,5
COc1ccc(CCC(=O)Nc2ccc(S(=O)(=O)Nc3nccc(C)n3)cc2)cc1,-1,-2,-3,-1,-2
CC1CCCCN1c1ncnc(N)c1[N+](=O)[O-] (centres undefined),/,0,5,-68*,1
Cc1oc2c(Cl)c(Cl)c(O)c(CN(C)C)c2c1C(=O)c1ccc(Cl)cc1,15,-1,0,7,70*
CCOc1ncccc1C(=O)N(CC)CC(=O)NCc1ccc(F)cc1,2,0,-1,/,-2
O=c1[nH]c2c(s1)C(c1ccc(O)cc1)C1C3CCC(C3)C1S2 (centres undefined),6,0,-2,3,75*
Cc1ccc(-c2onc3ccc(C=O)cc23)cc1,13,2,3,-18,11
C[C@H](NC(=O)c1cc2cc(Cl)ccc2n1C)C(=O)N[C@@H](C(=O)O)c1ccccc1,-2,0,1,6,-3
Cc1ccc2ncccc2c1,/,0,1,/,-4
COc1cscc1C(N)=O,/,-2,1,-1,-1
COc1ccc2[nH]c(C(=O)O)c(CCN3C(=O)c4ccc(C(=O)O)cc4C3=O)c2c1,30,2,1,-2,2
O=C(N/N=C/c1ccc(F)c(F)c1)c1cc2c(s1)-c1ccccc1CC2,0,0,-2,0,-2
CC(=O)n1cc(-c2ccncc2)c2ccccc21,69*,10,2,-13,23
C[C@H]1CN([C@@H](C)CO)C(=O)c2cc(NC(=O)CCN3CCOCC3)ccc2O[C@H]1CN(C)C(=O)Nc1ccc(F)cc1,-2,-1,-1,/,-2
O=c1c(O[C@@H]2O[C@H](CO)[C@@H](O)[C@H](O)[C@H]2O)c(-c2ccc(O)c(O)c2)oc2cc(O)cc(O)c12,/,/,/,-47,/
COc1ccc(CC(=O)Nc2ncc([N+](=O)[O-])s2)cc1OC,44,-1,9,-45,75*
COc1ccc(-n2cnnc2SC(C)C(=O)Nc2cccc([N+](=O)[O-])c2)cc1 (centres undefined),1,-1,-1,1,-1
COc1cccc(C2CC(=O)Nc3n[nH]c(-c4ccccc4)c32)c1OC (centres undefined),-4,0,1,-23,61*
